# Measurements: ChEMBL document CHEMBL5653631, “A Potent and Selective ULK1 Inhibitor Suppresses Autophagy and Sensitizes Cancer Cells to Nutrient Stress” (iScience, 2018)
# The source made the active and inactive calls. The rule behind the calls is not given here.
# Columns and labels:
# [1] = biological target: Serine/threonine-protein kinase 24 (Homo sapiens) (UniProt Q9Y6E0); assay: Inhibition of human recombinant MST3 at 40 nM in presence of ATP by radiometric assay relative to control
# [2] = biological target: Serine/threonine-protein kinase PLK1 (Homo sapiens) (UniProt P53350); assay: Inhibition of human recombinant PLK1 at 40 nM related to control ULK1
# [3] = biological target: Serine/threonine-protein kinase Nek7 (Homo sapiens) (UniProt Q8TDX7); assay: Inhibition of human recombinant NEK7 at 40 nM related to control ULK1
# U2OS = assay: Inhibition of autophagy in human U2OS cells expressing […] assessed as DFCP1-positive puncta formation at 5 uM incubated for 2.5 hrs in presence of […] by Fluorescent microscopy based analysis; type: functional, cell-based
# Summary of the method: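 U2OS cells stably expressing EGFP-DFCP1 treated 2.5 hr with vehicle or 100 nM AZD8055, with or without 5 μM inhibitor; imaged live by fluorescence microscopy; DFCP1-positive objects per cell counted in 20–25 cells per condition; mean ± SEM, two-tailed unpaired t test.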
# [4] = biological target: Interleukin-1 receptor-associated kinase 1 (Homo sapiens) (UniProt P51617); assay: Inhibition of human recombinant IRAK1 at 40 nM in presence of ATP by radiometric assay relative to control
# [5] = biological target: T1, MAP kinase-activated protein kinase 5 (Homo sapiens) (UniProt Q8IW41); assay: Inhibition of human recombinant MAPKAPK5 at 40 nM in presence of ATP by radiometric assay relative to control
# T1 sequence (whole entry): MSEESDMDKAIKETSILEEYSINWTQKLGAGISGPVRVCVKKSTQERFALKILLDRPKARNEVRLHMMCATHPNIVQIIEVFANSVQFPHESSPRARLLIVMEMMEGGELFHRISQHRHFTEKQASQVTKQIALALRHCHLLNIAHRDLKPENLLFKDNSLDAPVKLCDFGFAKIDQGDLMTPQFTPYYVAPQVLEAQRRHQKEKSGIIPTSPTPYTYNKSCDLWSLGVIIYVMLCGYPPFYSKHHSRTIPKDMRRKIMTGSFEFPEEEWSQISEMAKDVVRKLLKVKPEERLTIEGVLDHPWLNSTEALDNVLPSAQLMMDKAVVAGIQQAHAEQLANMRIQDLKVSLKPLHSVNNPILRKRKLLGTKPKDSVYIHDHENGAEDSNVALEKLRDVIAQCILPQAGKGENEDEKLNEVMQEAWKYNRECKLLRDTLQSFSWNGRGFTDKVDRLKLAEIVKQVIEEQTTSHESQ
# [6] = biological target: T2, Serine/threonine-protein kinase Nek11 (Homo sapiens) (UniProt Q8NG66); assay: Inhibition of human recombinant NEK11 at 40 nM related to control ULK1
# T2 sequence (whole entry): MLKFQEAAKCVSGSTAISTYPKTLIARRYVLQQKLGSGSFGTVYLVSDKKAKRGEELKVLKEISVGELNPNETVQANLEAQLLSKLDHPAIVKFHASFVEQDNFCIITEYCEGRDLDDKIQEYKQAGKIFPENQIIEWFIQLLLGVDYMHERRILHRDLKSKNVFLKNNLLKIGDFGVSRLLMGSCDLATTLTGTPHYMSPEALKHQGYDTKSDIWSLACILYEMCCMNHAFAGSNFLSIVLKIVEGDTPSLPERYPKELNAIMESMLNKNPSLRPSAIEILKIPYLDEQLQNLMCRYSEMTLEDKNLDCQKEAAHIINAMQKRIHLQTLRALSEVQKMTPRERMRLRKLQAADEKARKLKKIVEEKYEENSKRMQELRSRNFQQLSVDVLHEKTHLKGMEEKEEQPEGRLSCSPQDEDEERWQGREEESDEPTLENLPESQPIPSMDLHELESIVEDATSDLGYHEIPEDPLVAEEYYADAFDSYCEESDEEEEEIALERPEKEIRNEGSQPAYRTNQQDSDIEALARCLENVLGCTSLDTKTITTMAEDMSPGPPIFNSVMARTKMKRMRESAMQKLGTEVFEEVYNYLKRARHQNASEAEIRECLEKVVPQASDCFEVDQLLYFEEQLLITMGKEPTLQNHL
# [7] = biological target: NT-3 growth factor receptor (Homo sapiens) (UniProt Q16288); assay: Inhibition of human recombinant TRKC at 500 nM related to control ULK1
# [8] = biological target: Dual specificity protein kinase CLK4 (Homo sapiens) (UniProt Q9HAZ1); assay: Inhibition of human recombinant CLK4 at 15 nM related to control ULK1
# [9] = biological target: Leucine-rich repeat serine/threonine-protein kinase 2 (Homo sapiens) (UniProt Q5S007); assay: Inhibition of human recombinant LRRK2 at 15 nM in presence of ATP by radiometric assay relative to control
# [10] = biological target: T3, Serine/threonine-protein kinase BRSK1 (Homo sapiens) (UniProt Q8TDC3); assay: Inhibition of human recombinant BRSK1 at 15 nM related to control ULK1
# T3 sequence (whole entry): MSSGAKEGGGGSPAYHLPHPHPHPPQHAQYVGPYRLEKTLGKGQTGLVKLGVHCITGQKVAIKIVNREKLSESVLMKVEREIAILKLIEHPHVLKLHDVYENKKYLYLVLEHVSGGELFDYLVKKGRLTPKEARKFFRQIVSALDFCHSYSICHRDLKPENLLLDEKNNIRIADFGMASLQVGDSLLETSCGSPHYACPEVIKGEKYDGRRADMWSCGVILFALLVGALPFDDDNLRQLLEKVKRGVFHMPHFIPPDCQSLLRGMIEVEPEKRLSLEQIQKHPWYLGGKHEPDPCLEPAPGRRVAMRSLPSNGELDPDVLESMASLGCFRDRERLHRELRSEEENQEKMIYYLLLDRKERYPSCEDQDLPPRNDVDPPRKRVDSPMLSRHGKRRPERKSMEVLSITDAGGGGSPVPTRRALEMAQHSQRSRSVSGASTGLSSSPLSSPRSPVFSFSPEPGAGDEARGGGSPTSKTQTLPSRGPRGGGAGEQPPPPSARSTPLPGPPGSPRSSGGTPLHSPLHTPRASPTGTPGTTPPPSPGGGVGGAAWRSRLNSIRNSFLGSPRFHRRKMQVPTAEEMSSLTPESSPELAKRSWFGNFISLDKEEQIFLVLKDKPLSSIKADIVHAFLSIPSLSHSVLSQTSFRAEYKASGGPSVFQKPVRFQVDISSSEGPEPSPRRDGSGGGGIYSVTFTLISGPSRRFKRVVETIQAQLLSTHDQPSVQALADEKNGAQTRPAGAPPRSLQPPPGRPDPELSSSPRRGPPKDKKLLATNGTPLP
# NT-3 growth factor receptor (Homo sapiens), sequence (Q16288 32-839 limits assumed): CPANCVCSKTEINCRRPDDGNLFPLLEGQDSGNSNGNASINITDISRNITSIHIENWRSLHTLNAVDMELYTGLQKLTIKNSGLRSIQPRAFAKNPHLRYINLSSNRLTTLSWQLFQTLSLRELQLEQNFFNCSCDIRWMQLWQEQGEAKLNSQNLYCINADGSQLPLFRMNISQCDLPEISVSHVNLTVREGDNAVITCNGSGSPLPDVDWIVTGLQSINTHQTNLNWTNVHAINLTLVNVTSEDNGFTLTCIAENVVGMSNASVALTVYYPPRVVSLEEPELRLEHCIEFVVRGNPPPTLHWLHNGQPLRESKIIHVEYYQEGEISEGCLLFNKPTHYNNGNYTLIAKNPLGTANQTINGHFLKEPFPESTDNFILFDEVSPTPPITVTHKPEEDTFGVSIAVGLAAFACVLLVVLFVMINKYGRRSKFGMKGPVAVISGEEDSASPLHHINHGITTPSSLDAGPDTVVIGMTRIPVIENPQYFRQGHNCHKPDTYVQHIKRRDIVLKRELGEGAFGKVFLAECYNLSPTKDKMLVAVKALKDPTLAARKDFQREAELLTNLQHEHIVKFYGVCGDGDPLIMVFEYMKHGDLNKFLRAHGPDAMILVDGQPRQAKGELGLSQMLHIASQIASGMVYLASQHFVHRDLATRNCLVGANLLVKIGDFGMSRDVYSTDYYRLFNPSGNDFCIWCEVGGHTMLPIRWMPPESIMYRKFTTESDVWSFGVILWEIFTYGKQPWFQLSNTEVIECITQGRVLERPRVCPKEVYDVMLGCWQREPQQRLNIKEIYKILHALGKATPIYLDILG
# Leucine-rich repeat serine/threonine-protein kinase 2 (Homo sapiens), sequence (Q5S007 whole entry): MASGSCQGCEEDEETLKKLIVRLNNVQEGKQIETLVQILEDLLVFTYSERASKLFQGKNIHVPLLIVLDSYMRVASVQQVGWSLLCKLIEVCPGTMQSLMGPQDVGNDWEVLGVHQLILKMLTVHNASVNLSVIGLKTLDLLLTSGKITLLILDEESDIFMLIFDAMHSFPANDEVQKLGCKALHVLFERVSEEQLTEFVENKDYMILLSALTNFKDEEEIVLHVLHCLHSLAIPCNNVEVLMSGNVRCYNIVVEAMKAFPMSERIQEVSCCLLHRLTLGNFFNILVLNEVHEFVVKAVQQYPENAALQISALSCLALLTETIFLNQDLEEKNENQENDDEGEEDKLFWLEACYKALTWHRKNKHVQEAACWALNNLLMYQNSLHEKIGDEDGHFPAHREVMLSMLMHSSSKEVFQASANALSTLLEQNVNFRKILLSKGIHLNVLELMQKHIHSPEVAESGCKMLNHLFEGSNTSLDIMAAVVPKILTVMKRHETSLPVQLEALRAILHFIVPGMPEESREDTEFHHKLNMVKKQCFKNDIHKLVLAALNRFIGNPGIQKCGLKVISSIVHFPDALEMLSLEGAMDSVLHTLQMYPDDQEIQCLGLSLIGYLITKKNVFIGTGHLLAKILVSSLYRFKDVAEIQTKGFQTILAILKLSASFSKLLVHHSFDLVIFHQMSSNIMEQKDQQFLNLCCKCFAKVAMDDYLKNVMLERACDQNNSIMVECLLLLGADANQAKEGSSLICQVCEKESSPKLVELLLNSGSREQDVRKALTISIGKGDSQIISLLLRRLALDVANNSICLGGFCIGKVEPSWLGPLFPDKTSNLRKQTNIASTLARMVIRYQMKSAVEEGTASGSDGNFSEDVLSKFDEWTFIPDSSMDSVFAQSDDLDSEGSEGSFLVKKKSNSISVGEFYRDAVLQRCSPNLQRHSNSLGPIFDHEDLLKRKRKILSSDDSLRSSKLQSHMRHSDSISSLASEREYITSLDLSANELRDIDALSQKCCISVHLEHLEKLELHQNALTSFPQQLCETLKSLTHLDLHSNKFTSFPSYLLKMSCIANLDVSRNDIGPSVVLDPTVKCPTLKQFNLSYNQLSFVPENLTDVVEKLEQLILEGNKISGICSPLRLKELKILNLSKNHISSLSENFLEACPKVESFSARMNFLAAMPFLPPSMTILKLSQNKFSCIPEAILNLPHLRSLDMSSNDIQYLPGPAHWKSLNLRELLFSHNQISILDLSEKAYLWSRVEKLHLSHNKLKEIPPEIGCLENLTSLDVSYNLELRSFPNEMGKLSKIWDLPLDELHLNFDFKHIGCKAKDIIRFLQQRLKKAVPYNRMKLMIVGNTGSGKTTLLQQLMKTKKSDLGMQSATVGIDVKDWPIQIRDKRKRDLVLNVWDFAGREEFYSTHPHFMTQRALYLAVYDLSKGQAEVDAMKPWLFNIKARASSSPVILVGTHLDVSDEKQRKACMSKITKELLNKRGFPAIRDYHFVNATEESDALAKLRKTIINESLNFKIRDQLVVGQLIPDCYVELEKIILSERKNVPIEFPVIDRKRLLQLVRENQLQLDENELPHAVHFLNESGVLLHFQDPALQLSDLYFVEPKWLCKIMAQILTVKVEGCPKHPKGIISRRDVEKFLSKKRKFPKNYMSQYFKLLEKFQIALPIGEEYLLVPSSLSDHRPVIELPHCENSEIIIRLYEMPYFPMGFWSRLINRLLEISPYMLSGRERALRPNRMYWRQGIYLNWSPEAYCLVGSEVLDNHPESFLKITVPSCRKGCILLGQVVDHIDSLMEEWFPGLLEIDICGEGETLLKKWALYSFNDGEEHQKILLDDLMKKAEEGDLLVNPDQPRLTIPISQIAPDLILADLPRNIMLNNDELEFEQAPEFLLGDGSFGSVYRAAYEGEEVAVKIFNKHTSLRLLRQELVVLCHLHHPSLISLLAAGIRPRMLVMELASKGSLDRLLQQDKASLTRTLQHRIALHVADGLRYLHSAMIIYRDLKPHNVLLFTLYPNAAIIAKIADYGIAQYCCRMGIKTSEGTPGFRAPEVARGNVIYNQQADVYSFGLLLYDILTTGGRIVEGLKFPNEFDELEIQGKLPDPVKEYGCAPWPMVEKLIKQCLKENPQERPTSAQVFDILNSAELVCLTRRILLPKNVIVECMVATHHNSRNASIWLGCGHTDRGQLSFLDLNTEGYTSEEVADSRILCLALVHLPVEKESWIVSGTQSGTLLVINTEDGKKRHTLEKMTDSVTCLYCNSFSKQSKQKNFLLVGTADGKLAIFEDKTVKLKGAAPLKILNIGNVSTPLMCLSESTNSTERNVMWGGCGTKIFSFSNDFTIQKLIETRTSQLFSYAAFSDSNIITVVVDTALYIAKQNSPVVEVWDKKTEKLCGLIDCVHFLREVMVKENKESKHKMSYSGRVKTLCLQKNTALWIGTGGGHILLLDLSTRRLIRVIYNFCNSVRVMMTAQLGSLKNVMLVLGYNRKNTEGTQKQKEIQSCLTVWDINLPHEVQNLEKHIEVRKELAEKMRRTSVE
# Dual specificity protein kinase CLK4 (Homo sapiens), sequence (Q9HAZ1 whole entry, looked up): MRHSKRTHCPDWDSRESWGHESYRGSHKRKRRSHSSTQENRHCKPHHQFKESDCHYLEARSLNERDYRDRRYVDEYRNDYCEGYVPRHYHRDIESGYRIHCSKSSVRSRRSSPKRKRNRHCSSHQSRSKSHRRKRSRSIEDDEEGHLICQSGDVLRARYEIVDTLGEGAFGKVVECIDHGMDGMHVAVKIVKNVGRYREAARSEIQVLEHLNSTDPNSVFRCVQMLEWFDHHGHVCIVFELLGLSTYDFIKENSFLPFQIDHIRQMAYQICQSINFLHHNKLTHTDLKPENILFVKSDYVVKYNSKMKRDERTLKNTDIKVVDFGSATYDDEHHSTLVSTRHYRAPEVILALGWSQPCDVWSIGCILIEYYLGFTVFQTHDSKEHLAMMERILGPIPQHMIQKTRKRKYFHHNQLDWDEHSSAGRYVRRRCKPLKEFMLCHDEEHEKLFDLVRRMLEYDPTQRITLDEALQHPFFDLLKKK
# Serine/threonine-protein kinase PLK1 (Homo sapiens), sequence (P53350 whole entry): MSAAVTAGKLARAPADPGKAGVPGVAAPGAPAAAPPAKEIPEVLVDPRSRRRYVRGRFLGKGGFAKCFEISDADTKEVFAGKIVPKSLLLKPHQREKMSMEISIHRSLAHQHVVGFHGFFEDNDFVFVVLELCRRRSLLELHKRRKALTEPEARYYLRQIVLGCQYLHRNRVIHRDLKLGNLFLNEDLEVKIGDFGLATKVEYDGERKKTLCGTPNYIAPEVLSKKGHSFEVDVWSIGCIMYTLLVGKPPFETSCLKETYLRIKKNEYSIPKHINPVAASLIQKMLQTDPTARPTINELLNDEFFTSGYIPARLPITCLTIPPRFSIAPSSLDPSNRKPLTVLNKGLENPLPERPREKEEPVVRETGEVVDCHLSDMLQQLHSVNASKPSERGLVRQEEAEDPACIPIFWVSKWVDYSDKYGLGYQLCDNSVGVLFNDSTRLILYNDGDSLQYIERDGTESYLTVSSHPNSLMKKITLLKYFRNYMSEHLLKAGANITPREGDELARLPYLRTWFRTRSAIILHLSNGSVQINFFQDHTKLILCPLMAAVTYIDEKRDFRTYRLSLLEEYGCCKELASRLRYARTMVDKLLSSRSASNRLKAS
# Serine/threonine-protein kinase Nek7 (Homo sapiens), sequence (Q8TDX7 whole entry, looked up): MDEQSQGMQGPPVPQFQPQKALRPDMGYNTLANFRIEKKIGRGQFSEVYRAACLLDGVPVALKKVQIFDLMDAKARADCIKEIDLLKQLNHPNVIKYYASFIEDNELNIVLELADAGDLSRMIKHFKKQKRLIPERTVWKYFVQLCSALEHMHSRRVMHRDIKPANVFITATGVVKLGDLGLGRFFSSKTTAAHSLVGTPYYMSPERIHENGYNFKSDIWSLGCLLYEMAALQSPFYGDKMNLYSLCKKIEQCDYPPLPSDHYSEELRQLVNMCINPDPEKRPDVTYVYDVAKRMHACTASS
structure (smiles),measurement,setting,value
O=C(N[C@@H](C1CC1)C(F)(F)F)c1cc(-c2cnn3cc(-c4ccc(F)cc4)cnc23)cs1,inhibition,[1],20%
same,fold change (FC),[2],0
same,fold change (FC),[3],0
same,inhibition,U2OS,Active
same,inhibition,[4],7%
same,inhibition,[5],0%
same,fold change (FC),[6],0.11
CNC(=O)c1ccccc1Oc1nc(Nc2cc(OC)c(OC)c(OC)c2)ncc1Br,fold change (FC),[7],0
CC(C)[C@H](NC(=O)c1cc(-c2cnn3cc(-c4ccc(OCCN5CCCCC5)cc4)cnc23)cs1)C(F)(F)F,fold change (FC),[8],0.94
same,inhibition,[9],3%
same,fold change (FC),[10],0.15
